Reference: ChEMBL document CHEMBL1240482, “Synthesis and antiproliferative evaluation of certain indeno[1,2-c]quinoline derivatives. Part 2” (J Med Chem, 2010)
Activity calls are given as the source filed them. The rule behind the calls is not given here.

Key:
A549 = assay: Cytotoxicity against human A549 cells after 48 hrs by MTT assay; type: functional; conditions: A549, 48 h
How it was run: (§1)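 Cells grown in DMEM with 10% FBS at 37 °C and 5% CO2, seeded at 5 × 10^3 per well and allowed 24 h before drug. Serial dilutions from DMSO stocks applied for 48 h. MTT (2 mg/mL in PBS) added for 2 h, formazan dissolved in DMSO, absorbance read at 570 nm. GI50 interpolated by linear regression from at least three points in the 20-80% range; three independent experiments.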

DNA topoisomerase 1 = target: T1, DNA topoisomerase 1 (Homo sapiens, UniProt P11387); assay: Inhibition of human topoisomerase 1 assessed as decrease in pBR322 mobility on agarose gel by electrophoresis
T1 sequence (P11387 whole entry): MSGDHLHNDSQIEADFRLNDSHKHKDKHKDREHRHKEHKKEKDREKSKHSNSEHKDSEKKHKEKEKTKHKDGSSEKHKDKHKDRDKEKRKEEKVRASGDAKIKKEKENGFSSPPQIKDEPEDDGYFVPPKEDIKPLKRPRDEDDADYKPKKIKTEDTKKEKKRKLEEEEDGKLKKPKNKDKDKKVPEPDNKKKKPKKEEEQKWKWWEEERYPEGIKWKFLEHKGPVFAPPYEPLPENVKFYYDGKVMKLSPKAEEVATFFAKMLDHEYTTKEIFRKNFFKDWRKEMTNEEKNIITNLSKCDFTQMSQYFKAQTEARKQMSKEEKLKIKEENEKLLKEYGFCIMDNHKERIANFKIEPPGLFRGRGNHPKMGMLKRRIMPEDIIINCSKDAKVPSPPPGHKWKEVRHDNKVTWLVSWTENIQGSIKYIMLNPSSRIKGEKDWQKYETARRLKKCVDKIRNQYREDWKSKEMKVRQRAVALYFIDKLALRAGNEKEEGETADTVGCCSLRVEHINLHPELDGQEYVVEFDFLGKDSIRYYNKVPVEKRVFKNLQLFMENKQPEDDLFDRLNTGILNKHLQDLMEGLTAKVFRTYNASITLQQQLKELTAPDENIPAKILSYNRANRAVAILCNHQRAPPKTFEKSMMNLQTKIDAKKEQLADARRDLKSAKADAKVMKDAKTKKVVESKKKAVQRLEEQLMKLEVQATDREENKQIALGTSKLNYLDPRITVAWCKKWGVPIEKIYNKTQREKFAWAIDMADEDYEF
How it was run: (§2)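 Enzyme preincubated with compound before DNA addition; reaction run 30 min at 37 °C and stopped with SDS. Products resolved on 1% agarose, stained with ethidium bromide, quantified by densitometry.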

Detroit 551 [1] = assay: Selectivity index, ratio of IC50 for human Detroit 551 cells to IC50 for human SKHep cells; type: functional
SAS [2] = assay: Cytotoxicity against human SAS cells after 48 hrs by MTT assay; type: functional; how it was run: as §1
[3] = target: T2, DNA topoisomerase 1 (Homo sapiens) (UniProt P11387); assay: Inhibition of human topoisomerase 1 assessed as decrease in pBR322 mobility on agarose gel at 10 uM by electrophoresis; how it was run: as §2
T2 sequence (whole entry): T1 sequence (P11387 whole entry)

HeLa [4] = assay: Cytotoxicity against human HeLa cells after 48 hrs by MTT assay; type: functional; how it was run: as §1
[5] = Cytotoxicity against human Detroit 551 cells after 48 hrs by MTT assay; type: cell-based; how it was run: as §1
Detroit 551 [6] = assay: Selectivity index, ratio of IC50 for human Detroit 551 cells to IC50 for human A549 cells; type: functional
[7] = Inhibition of human topoisomerase 2 assessed as decrease in pBR322 mobility on agarose gel by electrophoresis; how it was run: as §2
Detroit 551 [8] = assay: Selectivity index, ratio of IC50 for human Detroit 551 cells to IC50 for human PC3 cells; type: functional
Detroit 551 [9] = assay: Selectivity index, ratio of IC50 for human Detroit 551 cells to IC50 for human BT-483 cells; type: functional
Homo sapiens = organism: Homo sapiens; assay: Inhibition of human topoisomerase 2 assessed as decrease in pBR322 mobility on agarose gel at 10 uM by electrophoresis; how it was run: as §2
[10] = Cytotoxicity against human BT-483 cells after 48 hrs by MTT assay; type: functional; conditions: BT-483, 48 h; how it was run: as §1
PC-3 = assay: Cytotoxicity against human PC3 cells after 48 hrs by MTT assay; type: functional; conditions: PC-3, 48 h; how it was run: as §1
[11] = Cytotoxicity against human SKHep cells after 48 hrs by MTT assay; type: functional; how it was run: as §1
SAS [12] = assay: Selectivity index, ratio of IC50 for human Detroit 551 cells to IC50 for human SAS cells; type: functional
HeLa [13] = assay: Selectivity index, ratio of IC50 for human Detroit 551 cells to IC50 for human HeLa cells; type: functional
Nucleic Acid = assay: Binding affinity to pBR322; type: nucleic-acid assay; conditions: Escherichia coli

| SMILES | GI50 (A549) [µM] | IC50 (DNA topoisomerase 1) [µM] | RatioGI50 (Detroit 551 [1]) | GI50 (SAS [2]) [µM] | inhibition [3] [%] | GI50 (HeLa [4]; read-out: GI50) [µM] | GI50 (HeLa [4]; read-out: pGI50 (converted)) [µM] | GI50 at 48 h [5] [µM] | RatioGI50 (Detroit 551 [6]) | IC50 [7] [µM] | RatioGI50 (Detroit 551 [8]) | RatioGI50 (Detroit 551 [9]) | inhibition (Homo sapiens) [%] | GI50 [10] [µM] | GI50 (PC-3) [µM] | GI50 [11] [µM] | RatioGI50 (SAS [12]) | RatioGI50 (HeLa [13]) | Activity (Nucleic Acid) |
| --- | --- | --- | --- | --- | --- | --- | --- | --- | --- | --- | --- | --- | --- | --- | --- | --- | --- | --- | --- |
| COc1ccc2c(c1)/C(=N\OCCN1CCOCC1)c1c-2c(N2CCNCC2)nc2ccccc12 | 2.2 | 13 | 2.65 | 6.93 | 40 | 0.78 | 0.776 | 2.6 | 1.18 | 5.97 | 0.4 | 0.69 | 100 | 3.75 | 6.47 | 0.98 | 0.38 | 3.33 | – |
| COc1ccc2c(c1)/C(=N\O)c1c-2cnc2ccccc12 | > 30 | – | – | > 30 | – | 11.4 | 11.5 | – | – | – | – | – | – | > 30 | > 30 | 8.42 | – | – | – |
| COc1ccc2c(c1)/C(=N\OCCCN(C)C)c1c-2c(=O)[nH]c2ccccc12 | – | > 100 | – | – | – | – | – | 2.09 | – | – | – | – | – | – | – | – | – | – | – |
| COc1ccc2c(c1)/C(=N\OCCCN(C)C)c1c-2c(O)nc2ccccc12 | 0.63 | – | 2.79 | 3.1 | 3 | 0.2 | 0.2 | – | 3.32 | 7.14 | 0.48 | 1.62 | 77 | 1.29 | 4.35 | 0.75 | 0.67 | 10.45 | Active |
| COc1ccc2c(c1)/C(=N\OCCN(C)C)c1c-2c(N2CCNCC2)nc2ccccc12 | – | 8.5 | 0.9 | – | 56 | – | 0.912 | 2.72 | 3.83 | 4.87 | 0.59 | 2.47 | 75 | 1.1 | – | – | 0.43 | 2.96 | Active |
| COc1ccc2c(c1)/C(=N\OCCN1CCCCC1)c1c-2c(N2CCNCC2)nc2ccccc12 | – | 11.5 | 1.46 | – | 45 | – | 0.776 | 2.3 | 2.64 | 8 | 0.41 | 0.57 | 68 | 4.03 | – | – | 0.4 | 2.95 | Active |
| COc1ccc2c(c1)/C(=N\O)c1c-2c(N2CCNCC2)nc2ccccc12 | – | – | – | – | – | – | 2.34 | – | – | – | – | – | – | – | – | – | – | – | – |
| COc1ccc2c(c1)/C(=N\OCCCN(C)C)c1c-2cnc2ccccc12 | 1.83 | 40 | 3.22 | 6.1 | 5 | 1.11 | 1.12 | 3.45 | 1.89 | 13.2 | 0.61 | 3.71 | 75 | 0.93 | 5.65 | 1.07 | 0.57 | 3.11 | – |
| COc1cccc2c1C(=O)c1c(O)c3c(c(O)c1C2=O)C[C@@](O)(C(=O)CO)C[C@@H]3O[C@H]1C[C@H](N)[C@H](O)[C@H](C)O1 [DOXORUBICIN] | – | – | – | – | 35 | – | – | – | – | 1.9 | – | – | 85 | – | – | – | – | – | – |
| COc1ccc2c(c1)/C(=N\OCCN1CCOCC1)c1c-2c(O)nc2ccccc12 | > 30 | > 100 | – | 16.5 | 0 | 5.02 | 5.01 | – | – | > 100 | – | – | 0 | 6.04 | 13.6 | 10.4 | – | – | – |
| COc1ccc2c(c1)/C(=N\OCCN1CCCCC1)c1c-2c(=O)[nH]c2ccccc12 | – | > 100 | – | – | – | – | – | 7.5 | – | – | – | – | – | – | – | – | – | – | – |
| COc1ccc2c(c1)/C(=N\OCCN1CCCCC1)c1c-2c(O)nc2ccccc12 | 6.95 | – | 1.75 | 5.39 | 0 | 0.84 | 0.832 | – | 1.08 | > 100 | 1.31 | 4.72 | 0 | 1.59 | 5.74 | 4.28 | 1.39 | 8.93 | Active |
| CC[C@@]1(O)C(=O)OCc2c1cc1n(c2=O)Cc2cc3ccccc3nc2-1 [CAMPTOTHECIN] | – | – | – | – | – | 0.08 | – | 0.99 | – | > 100 | – | – | 0 | 1.03 | – | – | – | – | – |
| COc1ccc2c(c1)C(=O)c1c-2cnc2ccccc12 | 13.5 | > 100 | – | > 30 | 0 | 17.2 | 17.4 | – | – | > 100 | – | – | 0 | > 30 | > 30 | > 30 | – | – | – |
| COc1ccc2c(c1)/C(=N\OCCN1CCOCC1)c1c-2cnc2ccccc12 | 28.2 | > 100 | – | 15.7 | 0 | 16.9 | 17 | – | – | > 100 | – | – | 0 | 10.2 | 7.81 | 20.8 | – | – | – |
